# Measured values reported in ChEMBL document CHEMBL1159071, “Discovery of 4-(5-methyloxazolo[4,5-b]pyridin-2-yl)-1,4-diazabicyclo[3.2.2]nonane (CP-810,123), a novel alpha 7 nicotinic acetylcholine receptor agonist for the treatment of cognitive disorders in schizophrenia: synthesis, SAR development, and in vivo efficacy in cognition models” (J Med Chem, 2010).
# Active and inactive are the calls of the source. The rule behind the calls is not given here.
# How the values were obtained:
# Rattus norvegicus [1] = experiment: Cognitive enhancement in Sprague-Dawley rat assessed as augmentation of amphetamine-induced hippocampal theta oscillation at 1 mg/kg, sc; format: functional, organism-based; set-up: dose 1 mg/kg; settings: Hippocampus
# Rattus norvegicus [2] = experiment: Cognitive enhancement in Sprague-Dawley rat assessed as reversal of amphetamine-induced auditory sensory gating deficit at 0.03 mg/kg, sc; format: functional, organism-based; set-up: dose 0.03 mg/kg
# In short: (§1)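 Male Sprague-Dawley rats (250-300 g) under chloral hydrate (400 mg/kg ip), femoral vein cannulated. CA3 hippocampal field potential recorded; auditory-evoked responses averaged over 50 stimulus pairs at 10 s interstimulus interval. Gating disrupted by d-amphetamine 1 mg/kg iv; compound sc. Read-out is reversal of the amphetamine deficit; PBS vehicle; two-tailed paired t-test.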
# [3] = target: Neuronal acetylcholine receptor; alpha3/beta4 (Homo sapiens, UniProt P30926+P32297); experiment: Displacement of [3H]epibatidine from alpha3beta4 nAChR expressed in IMR32 cells; format: cell-based, IMR-32
# In short: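 Alpha3β4 binding in IMR32 cells with [3H]epibatidine radioligand. Six-point concentration-response curve run in triplicate and averaged.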
# [4] = target: Neuronal acetylcholine receptor subunit alpha-7 (Homo sapiens, UniProt P36544); experiment: Displacement of [125I]BTX from human alpha7 nicotinic acetylcholine receptor expressed in IMR32 cells; format: cell-based, IMR-32
# In short: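 Human α7 nAChR in IMR-32 cells, [125I]BTX radioligand. Six-point concentration-response curve, run in triplicate and averaged.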
# [5] = target: T1, 5-hydroxytryptamine receptor 3A (Mus musculus, UniProt P23979); experiment: Displacement of [3H]LY278584 from mouse 5HT3 receptor expressed in HEK293 cells; format: cell-based
# T1 sequence (P23979 whole entry): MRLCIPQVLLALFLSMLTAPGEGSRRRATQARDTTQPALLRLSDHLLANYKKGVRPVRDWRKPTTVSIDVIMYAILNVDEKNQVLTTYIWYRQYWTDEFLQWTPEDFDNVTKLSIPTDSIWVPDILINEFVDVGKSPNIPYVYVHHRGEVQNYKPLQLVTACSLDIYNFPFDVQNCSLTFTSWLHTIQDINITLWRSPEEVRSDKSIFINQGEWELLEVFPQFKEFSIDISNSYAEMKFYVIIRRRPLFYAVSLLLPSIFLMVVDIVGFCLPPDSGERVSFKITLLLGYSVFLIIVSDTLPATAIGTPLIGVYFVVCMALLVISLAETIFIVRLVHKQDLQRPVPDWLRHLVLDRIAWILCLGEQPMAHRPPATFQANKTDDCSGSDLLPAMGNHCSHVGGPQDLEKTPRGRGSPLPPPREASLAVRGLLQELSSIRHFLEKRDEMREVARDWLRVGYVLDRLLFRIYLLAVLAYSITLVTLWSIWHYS
# In short: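 Mouse 5-HT3A in HEK293 cell homogenate, 20 mM Tris-HCl pH 7.4 with 154 mM NaCl. [3H]LY278584 1 nM final; nonspecific binding with 10 μM ICS205-930; 60 min at 37 °C, then filtration onto PEI-soaked GF/B. Ki by Cheng-Prusoff; mean of three six-point curves in triplicate in one assay; tropisetron standard.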
# CHO = experiment: Toxicity in CHO cells assessed as induction of DNA fragments by in vitro micronucleus assay; format: cell-based, Cricetulus griseus; settings: chinese hamster
# [6] = target: T2, Muscarinic acetylcholine receptor M4 (Homo sapiens, UniProt P08173); experiment: Inhibition of muscarinic M4 receptor
# T2 sequence (P08173 whole entry): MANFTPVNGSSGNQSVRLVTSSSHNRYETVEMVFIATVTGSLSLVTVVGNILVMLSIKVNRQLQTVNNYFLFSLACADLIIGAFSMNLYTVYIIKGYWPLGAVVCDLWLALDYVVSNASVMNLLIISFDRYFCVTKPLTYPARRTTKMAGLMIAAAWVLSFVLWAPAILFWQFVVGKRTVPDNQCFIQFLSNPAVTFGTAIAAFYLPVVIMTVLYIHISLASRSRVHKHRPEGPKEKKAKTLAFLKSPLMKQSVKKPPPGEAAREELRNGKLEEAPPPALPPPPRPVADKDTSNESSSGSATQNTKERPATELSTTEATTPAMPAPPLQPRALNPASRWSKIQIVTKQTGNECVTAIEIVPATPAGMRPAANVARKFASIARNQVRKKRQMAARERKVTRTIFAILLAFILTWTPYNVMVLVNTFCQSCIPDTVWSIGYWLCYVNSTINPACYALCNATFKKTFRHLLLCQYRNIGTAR
# [7] = Half life in human liver microsomes; format: ADME, Microsome
# In short: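 Stability in human liver microsomes.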
# [8] = target: T3, Muscarinic acetylcholine receptor M1 (Homo sapiens, UniProt P11229); experiment: Inhibition of muscarinic M1 receptor
# T3 sequence (P11229 whole entry): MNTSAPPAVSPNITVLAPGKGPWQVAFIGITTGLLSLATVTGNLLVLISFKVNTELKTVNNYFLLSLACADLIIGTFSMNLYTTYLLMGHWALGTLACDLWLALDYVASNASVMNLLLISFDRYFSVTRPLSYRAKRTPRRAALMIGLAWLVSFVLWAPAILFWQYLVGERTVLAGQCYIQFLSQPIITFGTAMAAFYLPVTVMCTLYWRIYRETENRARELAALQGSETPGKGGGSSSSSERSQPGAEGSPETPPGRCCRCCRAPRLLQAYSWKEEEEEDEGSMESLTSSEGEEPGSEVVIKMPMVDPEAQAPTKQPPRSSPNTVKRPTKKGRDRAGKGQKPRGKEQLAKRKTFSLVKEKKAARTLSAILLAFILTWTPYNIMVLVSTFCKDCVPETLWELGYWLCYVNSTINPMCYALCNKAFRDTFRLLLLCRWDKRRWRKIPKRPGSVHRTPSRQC
# Rattus norvegicus [9] = experiment: Free plasma concentration in Sprague-Dawley rat auditory sensory gating deficit model at 0.3 mg/kg, sc after 40 mins; format: functional; settings: route subcutaneous
# In short: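 Rats given 0.3 mg/kg sc; free plasma concentration measured about 40 min after dosing.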
# Rattus norvegicus [10] = experiment: Cognitive enhancement in Sprague-Dawley rat assessed as reversal of amphetamine-induced auditory sensory gating deficit at 0.1 mg/kg, sc; format: functional, organism-based; set-up: dose 0.1 mg/kg; in short: as §1
# Sequence of Neuronal acetylcholine receptor subunit alpha-7 (P36544 whole entry): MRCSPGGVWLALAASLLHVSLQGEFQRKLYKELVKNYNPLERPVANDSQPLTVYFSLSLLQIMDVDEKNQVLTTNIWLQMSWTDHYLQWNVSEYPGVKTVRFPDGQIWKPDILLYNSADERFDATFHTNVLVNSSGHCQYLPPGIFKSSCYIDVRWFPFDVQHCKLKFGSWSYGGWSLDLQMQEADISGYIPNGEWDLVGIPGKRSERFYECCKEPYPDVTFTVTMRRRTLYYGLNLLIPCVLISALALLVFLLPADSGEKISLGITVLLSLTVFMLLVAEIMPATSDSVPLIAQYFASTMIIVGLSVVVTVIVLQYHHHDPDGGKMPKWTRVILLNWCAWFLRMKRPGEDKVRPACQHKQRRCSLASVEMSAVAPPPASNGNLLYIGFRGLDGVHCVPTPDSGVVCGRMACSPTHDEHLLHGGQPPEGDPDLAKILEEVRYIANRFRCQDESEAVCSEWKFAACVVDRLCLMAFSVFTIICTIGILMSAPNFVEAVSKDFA
# Sequence of Neuronal acetylcholine receptor; alpha3/beta4 (P30926 whole entry): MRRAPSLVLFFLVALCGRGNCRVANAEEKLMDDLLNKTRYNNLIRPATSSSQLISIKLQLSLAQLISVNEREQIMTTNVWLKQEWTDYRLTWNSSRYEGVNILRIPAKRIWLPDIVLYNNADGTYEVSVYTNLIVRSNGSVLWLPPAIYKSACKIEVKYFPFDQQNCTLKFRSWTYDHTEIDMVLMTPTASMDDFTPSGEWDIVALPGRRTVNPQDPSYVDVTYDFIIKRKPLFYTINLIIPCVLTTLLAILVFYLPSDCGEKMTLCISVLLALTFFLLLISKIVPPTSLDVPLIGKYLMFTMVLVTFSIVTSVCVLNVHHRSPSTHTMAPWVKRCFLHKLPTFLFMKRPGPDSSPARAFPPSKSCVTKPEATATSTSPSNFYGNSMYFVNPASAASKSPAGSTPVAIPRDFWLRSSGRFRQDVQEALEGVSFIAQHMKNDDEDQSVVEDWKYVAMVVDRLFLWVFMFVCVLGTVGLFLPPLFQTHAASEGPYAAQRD
# Sequence of Neuronal acetylcholine receptor; alpha3/beta4 (P32297 whole entry): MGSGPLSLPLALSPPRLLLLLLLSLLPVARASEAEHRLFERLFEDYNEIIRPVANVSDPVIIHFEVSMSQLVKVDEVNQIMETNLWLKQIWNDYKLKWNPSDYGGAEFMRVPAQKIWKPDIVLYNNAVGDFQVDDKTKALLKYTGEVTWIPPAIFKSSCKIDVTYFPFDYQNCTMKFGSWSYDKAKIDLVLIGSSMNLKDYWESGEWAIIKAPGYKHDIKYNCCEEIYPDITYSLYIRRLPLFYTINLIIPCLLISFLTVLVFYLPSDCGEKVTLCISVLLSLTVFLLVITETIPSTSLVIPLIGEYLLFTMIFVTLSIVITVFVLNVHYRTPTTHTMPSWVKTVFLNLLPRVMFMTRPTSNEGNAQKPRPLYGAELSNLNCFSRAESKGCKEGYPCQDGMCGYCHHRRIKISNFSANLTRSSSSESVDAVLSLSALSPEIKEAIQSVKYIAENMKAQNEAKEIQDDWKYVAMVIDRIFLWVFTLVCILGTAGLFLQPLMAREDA
smiles,measurement,setting,value
Cc1ccc2oc(N3CCN4CCC3CC4)nc2n1,Activity,Rattus norvegicus [1],Active
same,Activity,Rattus norvegicus [2],Active
same,Ki,[3],5.37 µM
same,Ki,[4],0.0164 µM
same,Ki,[5],0.269 µM
same,Activity,CHO,Non-toxic
same,Ki,[6],3 µM
same,half-life,[7],> 2 h
same,Ki,[8],14 µM
same,Cp(f),Rattus norvegicus [9],326 nM
same,Activity,Rattus norvegicus [10],Active
